# Measured values: ChEMBL document CHEMBL2311290 (J Med Chem, 2013)
# Calls of active or inactive are those of the source. The calls are words filed in the database; no cut-off is given here.
# How the values were obtained:
# [1] = target: Coagulation factor XI (Homo sapiens) (UniProt P03951); test: Inhibition of human FXIa assessed as S-2366 hydrolysis at 250 uM after 10 mins by microplate reader analysis
# Procedure, shortened: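 Human FXIa at 0.765 nM final in pH 7.4 Tris buffer (150 mM NaCl, 0.1% PEG8000, 0.02% Tween80). It is preincubated 10 min at 37 °C with the agent or solvent, then 345 µM S-2366 is added. Initial rate of A405 increase gives residual activity relative to no-inhibitor control.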
# [2] = target: Coagulation factor XI (Homo sapiens) (UniProt P03951); test: Inhibition of human FXIa assessed as S-2366 hydrolysis at 300 uM after 10 mins by microplate reader analysis
# Procedure, shortened: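 Human FXIa (0.765 nM final) preincubated 10 min at 37 °C with inhibitor or solvent reference in pH 7.4 50 mM Tris-HCl, 150 mM NaCl, 0.1% PEG8000, 0.02% Tween80. S-2366 (345 µM) then added, and initial A405 rate read on a microplate reader. Residual activity is expressed relative to the no-inhibitor control. Highest concentration tested was 300 µM.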
# Plasma [3] = test: Ratio of concentration required to double clotting time for compound to enoxaparin in human plasma; format: functional
# Blood [4] = test: Anticoagulant activity in human whole blood assessed as maximum amplitude at 280 ug/ml by thromboelastography (reference value: 59 mm); format: functional
# Procedure, shortened: (§1)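 Thromboelastography in sodium-citrated human whole blood at 37 °C. 340 µL of blood containing 10 µL of the agent (or high-purity water) is added to a cup holding 20 µL of 200 mM CaCl2 stock, oscillating through 4°45′ at 0.1 Hz. Clot force on a central pin is recorded and read out as R, α, MA and G.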
# Blood [5] = test: Anticoagulant activity in human whole blood assessed as maximum amplitude at 190 ug/ml by thromboelastography (reference value: 59 mm); format: functional; procedure, shortened: as §1
# Blood [6] = test: Anticoagulant activity in human whole blood assessed as maximum amplitude at 135 ug/ml by thromboelastography (reference value: 59 mm); format: functional; procedure, shortened: as §1
# Blood [7] = test: Anticoagulant activity in human whole blood assessed as maximum amplitude at 20 ug/ml by thromboelastography (reference value: 59 mm); format: functional; procedure, shortened: as §1
# Blood [8] = test: Anticoagulant activity in human whole blood assessed as angle alpha at 190 ug/ml by thromboelastography (reference value: 56.4 deg); format: functional; procedure, shortened: as §1
# Blood [9] = test: Anticoagulant activity in human whole blood assessed as angle alpha at 135 ug/ml by thromboelastography (reference value: 56.4 deg); format: functional; procedure, shortened: as §1
# Blood [10] = test: Anticoagulant activity in human whole blood assessed as angle alpha at 20 ug/ml by thromboelastography (reference value: 56.4 deg); format: functional; procedure, shortened: as §1
# Blood [11] = test: Anticoagulant activity in human whole blood assessed as clot formation time at 280 ug/ml by thromboelastography (reference value: 6.0 mins); format: functional; procedure, shortened: as §1
# Blood [12] = test: Anticoagulant activity in human whole blood assessed as clot formation time at 190 ug/ml by thromboelastography (reference value: 6.0 mins); format: functional; procedure, shortened: as §1
# Blood [13] = test: Anticoagulant activity in human whole blood assessed as clot formation time at 135 ug/ml by thromboelastography (reference value: 6.0 mins); format: functional; procedure, shortened: as §1
# Blood [14] = test: Anticoagulant activity in human whole blood assessed as clot formation time at 20 ug/ml by thromboelastography (reference value: 6.0 mins); format: functional; procedure, shortened: as §1
# Plasma [15] = test: Anticoagulant activity in human plasma assessed as concentration required to double activated partial […] time; format: functional
# Procedure, shortened: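 Citrated pooled normal human plasma (90 µL) plus 10 µL of the test agent and 100 µL of prewarmed ellagic acid APTT reagent (0.2% ellagic acid). The mixture is incubated 4 min at 37 °C, then clotting is started with prewarmed 25 mM CaCl2 and read on a fibrometer. Clotting time versus concentration is fitted to a quadratic trend line to get the concentration that doubles it. Water or organic vehicle serves as the blank.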
# Plasma [16] = test: Anticoagulant activity in human plasma assessed as concentration required to double […] prothrombin time; format: functional
# Procedure, shortened: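 Prothrombin time is a one-stage recalcification assay read on a fibrometer. 10 µL of the agent is made up to 100 µL with citrated human plasma and incubated 30 s at 37 °C. Clotting is started with 200 µL of prewarmed thromboplastin-D. A quadratic trend line of clotting time versus concentration gives the concentration that doubles clotting time. Water or organic vehicle serves as the blank.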
# [17] = target: T1, Serine protease 1 (Bos taurus) (UniProt P00760); test: Inhibition of bovine trypsin at 1.8 mg/ml after 60 secs by spectrophotometry
# T1 sequence (whole entry): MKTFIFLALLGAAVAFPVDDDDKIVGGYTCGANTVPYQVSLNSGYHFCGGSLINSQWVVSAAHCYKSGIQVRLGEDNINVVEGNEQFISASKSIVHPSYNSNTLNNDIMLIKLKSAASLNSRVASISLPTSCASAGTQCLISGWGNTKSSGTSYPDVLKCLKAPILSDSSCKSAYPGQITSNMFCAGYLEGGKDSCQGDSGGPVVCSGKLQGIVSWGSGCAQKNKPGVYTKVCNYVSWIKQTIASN
# Procedure, shortened: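 Chromogenic substrate hydrolysis assay of bovine trypsin (72.5 ng/mL in the well) with 80 µM substrate, with substrate level chosen from its KM. Enzyme stock was in 50 mM Tris-HCl pH 7.4, 150 mM NaCl, 0.1% PEG8000, 0.02% Tween80. Fractional residual activity was read spectrophotometrically across at least six serial inhibitor dilutions to derive IC50.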
# [18] = target: T2, Coagulation factor XII (Homo sapiens) (UniProt P00748); test: (§2) Inhibition of FXIIa (unknown origin) after 60 secs by spectrophotometry
# T2 sequence (whole entry): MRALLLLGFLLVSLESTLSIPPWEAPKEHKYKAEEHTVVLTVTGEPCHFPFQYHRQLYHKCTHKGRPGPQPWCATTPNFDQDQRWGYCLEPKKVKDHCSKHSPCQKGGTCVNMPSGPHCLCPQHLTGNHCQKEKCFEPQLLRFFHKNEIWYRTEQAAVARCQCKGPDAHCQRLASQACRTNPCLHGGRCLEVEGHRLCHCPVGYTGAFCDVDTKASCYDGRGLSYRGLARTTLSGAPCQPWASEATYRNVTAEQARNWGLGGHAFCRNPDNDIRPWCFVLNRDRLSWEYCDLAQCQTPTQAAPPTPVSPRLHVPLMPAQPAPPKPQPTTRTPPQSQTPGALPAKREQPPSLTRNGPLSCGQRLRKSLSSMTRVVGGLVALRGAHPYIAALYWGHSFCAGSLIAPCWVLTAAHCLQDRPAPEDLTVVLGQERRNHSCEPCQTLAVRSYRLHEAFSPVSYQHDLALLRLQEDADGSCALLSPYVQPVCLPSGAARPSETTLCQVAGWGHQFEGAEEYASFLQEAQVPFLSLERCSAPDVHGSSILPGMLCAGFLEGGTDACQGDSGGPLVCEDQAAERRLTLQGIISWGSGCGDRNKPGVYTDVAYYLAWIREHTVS
# Procedure, shortened: (§3)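 Chromogenic substrate hydrolysis at pH 7.4 with at least six serially diluted concentrations of the agent. Residual activity is read spectrophotometrically and the IC50 is obtained from a dose–response fit. Substrate levels were set from its KM. Final enzyme/substrate: thrombin 6 nM/50 µM Spectrozyme TH; FXa 1.09 nM/125 µM; FXIIa 5 nM/125 µM; FIXa 89 nM/850 µM.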
# Coagulation factor XII = target: T3, Coagulation factor XII (Homo sapiens, UniProt P00748); test: as §2; procedure, shortened: as §3
# T3 sequence (P00748 whole entry): T2 sequence (whole entry)
# Coagulation factor X = Coagulation factor X (Homo sapiens, UniProt P00742); test: Inhibition of human FXa after 60 secs by spectrophotometry
# Coagulation factor IX = Coagulation factor IX (Homo sapiens, UniProt P00740); test: Inhibition of human FIXa after 60 secs by spectrophotometry
# [19] = target: T4, Coagulation factor VII (Homo sapiens) (UniProt P08709); test: Inhibition of human FVIIa at 3.7 mg/ml after 60 secs by spectrophotometry
# T4 sequence (whole entry): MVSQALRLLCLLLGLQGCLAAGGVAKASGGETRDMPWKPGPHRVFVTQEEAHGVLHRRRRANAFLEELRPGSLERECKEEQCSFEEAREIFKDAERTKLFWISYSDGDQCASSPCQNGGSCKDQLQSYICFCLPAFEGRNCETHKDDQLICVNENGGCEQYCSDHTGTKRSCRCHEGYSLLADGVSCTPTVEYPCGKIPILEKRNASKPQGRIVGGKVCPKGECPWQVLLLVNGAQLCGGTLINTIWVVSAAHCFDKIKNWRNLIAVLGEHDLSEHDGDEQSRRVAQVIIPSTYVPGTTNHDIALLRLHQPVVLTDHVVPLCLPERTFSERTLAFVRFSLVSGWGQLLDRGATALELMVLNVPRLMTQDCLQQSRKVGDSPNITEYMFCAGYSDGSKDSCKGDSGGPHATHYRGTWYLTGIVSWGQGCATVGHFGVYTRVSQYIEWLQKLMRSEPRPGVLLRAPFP
# Procedure, shortened: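 Chromogenic hydrolysis with at least six serial concentrations of the agent and spectrophotometric residual activity. Factor VIIa was 8 nM with 1000 µM Spectrozyme FVIIa plus 40 nM recombinant tissue factor. Bovine chymotrypsin was 500 ng/mL with 240 µM Spectrozyme CTY.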
# Prothrombin = Prothrombin (Homo sapiens, UniProt P00734); test: Inhibition of human thrombin after 60 secs by spectrophotometry; procedure, shortened: as §3
# [20] = target: Coagulation factor XI (Homo sapiens) (UniProt P03951); conditions: 3 uM
# Bos taurus = species: Bos taurus; test: Inhibition of bovine chymotrypsin at 1.8 mg/ml after 60 secs by spectrophotometry
# Chain of Coagulation factor XI (Homo sapiens) (P03951 19-387 limits assumed): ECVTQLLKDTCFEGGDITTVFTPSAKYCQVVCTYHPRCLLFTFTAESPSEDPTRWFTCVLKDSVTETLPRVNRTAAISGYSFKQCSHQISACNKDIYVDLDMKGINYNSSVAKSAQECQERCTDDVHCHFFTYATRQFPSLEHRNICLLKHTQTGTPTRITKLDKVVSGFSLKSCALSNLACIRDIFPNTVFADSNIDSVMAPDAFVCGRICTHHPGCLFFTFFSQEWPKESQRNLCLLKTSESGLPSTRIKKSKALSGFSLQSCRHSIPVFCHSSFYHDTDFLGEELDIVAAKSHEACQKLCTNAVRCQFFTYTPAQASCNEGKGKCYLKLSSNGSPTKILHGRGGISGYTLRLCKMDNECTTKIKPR
# Chain of Coagulation factor XI (Homo sapiens) (P03951 388-625 limits assumed): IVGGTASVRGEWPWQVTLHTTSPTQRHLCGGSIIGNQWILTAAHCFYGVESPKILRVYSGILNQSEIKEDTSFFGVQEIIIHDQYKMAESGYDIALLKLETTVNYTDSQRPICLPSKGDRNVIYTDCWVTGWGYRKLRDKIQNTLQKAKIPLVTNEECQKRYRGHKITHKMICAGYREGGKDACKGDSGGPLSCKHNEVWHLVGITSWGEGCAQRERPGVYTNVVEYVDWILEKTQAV
# Chain of Coagulation factor X (P00742 41-179 limits assumed): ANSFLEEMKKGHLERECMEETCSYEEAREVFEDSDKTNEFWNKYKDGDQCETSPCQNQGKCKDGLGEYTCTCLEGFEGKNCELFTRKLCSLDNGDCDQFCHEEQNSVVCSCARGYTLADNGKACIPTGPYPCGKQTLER
# Chain of Coagulation factor X (P00742 235-488 limits assumed): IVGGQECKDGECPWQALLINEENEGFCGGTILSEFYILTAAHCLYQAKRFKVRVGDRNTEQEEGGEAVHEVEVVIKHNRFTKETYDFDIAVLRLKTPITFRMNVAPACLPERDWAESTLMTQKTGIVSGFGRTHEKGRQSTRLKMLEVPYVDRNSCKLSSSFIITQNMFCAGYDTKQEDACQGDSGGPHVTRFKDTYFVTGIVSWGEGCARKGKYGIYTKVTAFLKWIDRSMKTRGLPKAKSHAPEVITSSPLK
# Chain of Coagulation factor IX (P00740 47-191 limits assumed): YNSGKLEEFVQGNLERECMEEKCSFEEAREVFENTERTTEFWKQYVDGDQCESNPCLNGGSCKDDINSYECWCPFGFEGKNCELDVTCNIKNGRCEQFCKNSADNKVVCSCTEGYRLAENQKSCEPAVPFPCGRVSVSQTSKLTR
# Chain of Coagulation factor IX (P00740 227-461 limits assumed): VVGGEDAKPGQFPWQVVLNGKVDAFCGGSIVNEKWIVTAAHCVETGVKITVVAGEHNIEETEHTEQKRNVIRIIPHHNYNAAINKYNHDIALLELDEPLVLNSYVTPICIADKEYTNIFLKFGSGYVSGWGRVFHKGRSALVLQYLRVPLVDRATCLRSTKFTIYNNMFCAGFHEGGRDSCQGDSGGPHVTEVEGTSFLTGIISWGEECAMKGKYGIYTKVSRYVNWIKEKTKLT
compound,measurement,setting,value
O=C(O)C1Cc2c(OS(=O)(=O)O)ccc(OS(=O)(=O)O)c2CN1C(=O)CCCCc1cc(OS(=O)(=O)O)ccc1OS(=O)(=O)O (centres undefined),inhibition,[1],inactive
O=C(O)C1Cc2cc(OS(=O)(=O)O)c(OS(=O)(=O)O)cc2CN1C(=O)CCc1cc(OS(=O)(=O)O)ccc1OS(=O)(=O)O (centres undefined),inhibition,[1],inactive
O=C(O)C1Cc2cc(OS(=O)(=O)O)c(OS(=O)(=O)O)cc2CN1C(=O)CCCCc1cc(OS(=O)(=O)O)ccc1OS(=O)(=O)O (centres undefined),inhibition,[1],inactive
O=C(OC[C@H]1O[C@@H](OC(=O)c2cc(O)c(O)c(O)c2)[C@H](OC(=O)c2cc(O)c(O)c(O)c2)[C@@H](OC(=O)c2cc(O)c(O)c(O)c2)[C@@H]1OC(=O)c1cc(O)c(O)c(O)c1)c1cc(O)c(O)c(O)c1,inhibition,[2],inactive
O=C(CCc1cc(OS(=O)(=O)O)ccc1OS(=O)(=O)O)N1CCc2cc(OS(=O)(=O)O)c(OS(=O)(=O)O)cc2C1,inhibition,[1],inactive
O=C(/C=C/c1ccc(OS(=O)(=O)O)c(OS(=O)(=O)O)c1)O[C@@H]1C[C@](O)(C(=O)O)C[C@@H](OS(=O)(=O)O)[C@H]1OS(=O)(=O)O,inhibition,[1],inactive
O=C(CCCc1cc(OS(=O)(=O)O)ccc1OS(=O)(=O)O)N1CCc2c(ccc(OS(=O)(=O)O)c2OS(=O)(=O)O)C1,inhibition,[1],inactive
O=C(O)C1Cc2c(OS(=O)(=O)O)ccc(OS(=O)(=O)O)c2CN1C(=O)CCCc1cc(OS(=O)(=O)O)ccc1OS(=O)(=O)O (centres undefined),inhibition,[1],inactive
O=C(OC[C@H]1O[C@@H](OC(=O)c2cc(OS(=O)(=O)[O-])c(O)c(OS(=O)(=O)[O-])c2)[C@H](OC(=O)c2cc(OS(=O)(=O)[O-])c(O)c(OS(=O)(=O)[O-])c2)[C@@H](OC(=O)c2cc(OS(=O)(=O)[O-])c(O)c(OS(=O)(=O)[O-])c2)[C@@H]1OC(=O)c1cc(OS(=O)(=O)[O-])c(O)c(OS(=O)(=O)[O-])c1)c1cc(OS(=O)(=O)[O-])c(O)c(OS(=O)(=O)[O-])c1.[Na+].[Na+].[Na+].[Na+].[Na+].[Na+].[Na+].[Na+].[Na+].[Na+] [sulfated pentagalloylglucoside],Ratio,Plasma [3],18
same,Activity,Blood [4],15.1 mm
same,Activity,Blood [5],43.5 mm
same,Activity,Blood [6],49.8 mm
same,Activity,Blood [7],62 mm
same,Activity,Blood [8],9.4 degree
same,Activity,Blood [9],30.6 degree
same,Activity,Blood [10],51.4 degree
same,Time,Blood [11],87.1 min
same,Time,Blood [12],37.8 min
same,Time,Blood [13],22.8 min
same,Time,Blood [14],6.6 min
same,2aPTT,Plasma [15],96 µg/mL
same,2PT,Plasma [16],298 µg/mL
same,inhibition,[17],inactive
same,Efficacy,[18],55.7%
same,IC50,Coagulation factor XII,131 µM
same,IC50,Coagulation factor X,136 µM
same,IC50,Coagulation factor IX,582 µM
same,inhibition,[19],inactive
same,IC50,Prothrombin,622 µM
same,Efficacy,[20],100%
same,inhibition,Bos taurus,inactive
O=C(O)C1Cc2c(OS(=O)(=O)O)ccc(OS(=O)(=O)O)c2CN1C(=O)CCc1cc(OS(=O)(=O)O)ccc1OS(=O)(=O)O (centres undefined),inhibition,[1],inactive
COc1cc([C@H]2Oc3cc([C@H]4Oc5cc(OS(=O)(=O)O)cc(O)c5C(=O)[C@@H]4OS(=O)(=O)O)ccc3O[C@@H]2COS(=O)(=O)O)ccc1OS(=O)(=O)O,inhibition,[1],inactive
O=C(O)C1Cc2cc(OS(=O)(=O)O)c(OS(=O)(=O)O)cc2CN1C(=O)CCCc1cc(OS(=O)(=O)O)ccc1OS(=O)(=O)O (centres undefined),inhibition,[1],inactive
